Bioassay records: PubChem BioAssay, several laboratories
A selection: hits, their analogues and other compounds. The true share with any hit is near 4.1%.
APP 5'UTR act = APP 5'UTR luciferase reporter activation. SH-SY5Y APP 5'UTR luciferase reporter, luminescence; zero percent = DMSO vehicle wells. 1% of 190,000 active. activation, % at 2 µM;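 active means activation above a set limit, based on mean plus 3 SD of controls, cut at about 140% in these data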
NF-kB neuron act = NF-kB expression increase, human neuronal cells; 1.6% of 190,000 active; fold change at 12.5 µM; NF-kB reporter expression; stronger effect = higher value; in the data active means fold change above about 3.3
FLuc inhib CS = inhibits firefly luciferase, flagging false hits in luciferase inhibition screens. P08659. ATPLite firefly luciferase biochemical luminescence, 10 min. inhibition, % at 10 µM. 1.5% of 200,000 active. AID 1006;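 active means inhibition above about 50% when tested at 10 µM, limit read from the data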
Target sequence (P08659 whole entry, looked up): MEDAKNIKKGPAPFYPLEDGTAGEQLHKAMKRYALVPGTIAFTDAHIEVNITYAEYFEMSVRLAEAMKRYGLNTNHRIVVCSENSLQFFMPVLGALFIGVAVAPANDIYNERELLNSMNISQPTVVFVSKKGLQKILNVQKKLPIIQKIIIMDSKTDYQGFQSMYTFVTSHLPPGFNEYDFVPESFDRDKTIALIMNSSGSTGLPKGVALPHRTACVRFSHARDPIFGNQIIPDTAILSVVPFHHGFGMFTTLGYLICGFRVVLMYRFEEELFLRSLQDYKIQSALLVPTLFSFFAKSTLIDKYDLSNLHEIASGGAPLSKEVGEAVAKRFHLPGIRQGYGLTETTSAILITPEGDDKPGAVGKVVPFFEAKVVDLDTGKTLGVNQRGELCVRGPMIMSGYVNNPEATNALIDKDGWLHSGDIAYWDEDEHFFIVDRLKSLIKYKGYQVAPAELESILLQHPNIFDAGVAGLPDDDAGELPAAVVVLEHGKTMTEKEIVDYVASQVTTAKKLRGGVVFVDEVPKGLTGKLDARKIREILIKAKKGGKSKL
STAT1 act = STAT1 signaling activation; NIH 3T3 STAT1-luciferase reporter, IFN-gamma, luminescence; 100% = IFN-gamma alone, no compound; activation (% of control), % at 5.5 µM; 2.6% of 200,000 active; AID 932;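 active means activation above the screen-wide mean activation plus 3 SD, cut at about 130% in these data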;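 further: raw ratio to IFN-gamma control signal so 100% means no change and 0% no light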
FLuc stim CS = affects firefly luciferase, flagging false hits in luciferase stimulation screens. P08659. ATPlite luciferase biochemical, luminescence, 10 min; 0 = ATP-free wells, 1 = DMSO control. activation factor at 10 µM. 200,000 tested, under 10 active. AID 1027;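 active means luciferase activation factor, scaled between plate controls, of at least 2 with compound at 10 µM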
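Material: Luciferase/luciferin reagent mix; Doses: test compounds dosed from 2 mM stocks in 100% DMSO; Schedule: 10 min incubation after luciferase reagent addition, room temperature; Measured by: luminescence from luciferase reaction; Read-out: luminescence gain marking luciferase activators.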
STAT1 act conf = STAT1 activation, confirmation assay | NIH 3T3 STAT1-luciferase reporter, IFN-gamma potentiation, luminescence; 100% = IFN-gamma EC80 alone, no compound | shares compounds with STAT1 act | 97% of 1,200 active | activation (% of control), % at 5.7 µM | AID 1262;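 active means activation above a set limit carried over from the earlier primary STAT1 screen, cut at about 140% in these data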;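 further: simple ratio to median IFN-gamma plus DMSO wells so 0% means no light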
NFkB act STAT1ct = NF-kappaB activation in STAT1 activator counter-screen; shares compounds with STAT1 act; HEK293T NF-kB luciferase reporter, TNF-alpha stimulated, luminescence; 100% = TNF-alpha with vehicle only; activation (% of control), % at 5.7 µM; 43% of 1,200 active;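 active means activation above the mean of solvent-only control wells plus 3 SD, set per campaign, cut at about 130% in these data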;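 further: TNF-alpha given at a submaximal dose yielding about 80% of full reporter signal; values are well signal over median control so 100% means no change and 0% no light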
STAT3 act 2 = activates human STAT3, counter-screen to STAT1 activators | activation (% of control), % at 5.7 µM | AID 1316 | shares compounds with STAT1 act | U3A cells STAT3-luciferase reporter, IL-6, luminescence; cells lack STAT1; 100 = IL-6 alone, no compound effect | 46% of 1,200 active;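 active means activation above the solvent-only control well mean plus 3 SD, set per plate batch, cut at about 110% in these data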;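 further: 0% = no luminescence and 100% = median IL-6 plus DMSO wells; higher means more STAT3 reporter activation so hits are non-selective activators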
* = called active by the depositor; / = not tested or not shown.

SMILES | APP 5'UTR act | NF-kB neuron act | FLuc inhib CS | STAT1 act | FLuc stim CS | STAT1 act conf | NFkB act STAT1ct | STAT3 act 2
CC(=Nc1ccc(C)cc1)c1sc2ccccc2c1O | 197* | 4.8* | 85* | 154* | 0.1 | 248* | 104 | 88
Nc1ccc2nn(-c3ccccc3)nc2c1 | 93 | 3 | 60* | 155* | 0.4 | 203* | 132 | 110
Cc1cc(/C=C2/C(=O)N(C)C(=S)N2C)ccc1N1CCCC1 | 118 | 3.2 | 16 | 175* | 0.8 | 168* | 135* | 146*
COc1ccc2nc3oc(C(=O)N4CCCCC4)cc3cc2c1 | 120 | 6.4* | 27 | 179* | 0.7 | 206* | 136* | 107
CC(=O)NCCN=Cc1sc2ccccc2c1O | 16 | 1.1 | -2 | 110 | 1 | / | / | /
Cn1c(N)c(C(=O)Nc2ccc3ccccc3c2)sc1=S | 143* | 1.5 | -4 | 172* | 1 | 204* | 132 | 107
O=[N+]([O-])c1cccc(-c2cn3ccccc3n2)c1 | 118 | 5.5* | 28 | 153* | 0.7 | 206* | 141* | 115*
CSc1ccc(NC(=O)N2CCN(c3nc4ccccc4s3)CC2)cc1 | 13 | 0.87 | -8 | 91 | 1.1 | / | / | /
CCOC(CNC(=O)CCc1c(C)nc2nc(C)nn2c1C)OCC | -7 | 1.1 | -3 | 104 | 1 | / | / | /
O=C1NCCN(Cc2cccc(Oc3ccccc3)c2)C1CC(=O)N1CCCCO1 (stereo unspecified) | 5 | 0.92 | -2 | 90 | 1 | / | / | /
Cc1ccc(Nc2ncnc3c2oc2ccccc23)cc1 | 152* | 5.4* | 9 | 171* | 0.9 | 231* | 155* | 117*
Cc1ccc(C)c(N2CCN(c3cnn(-c4nc5ccccc5s4)c(=O)c3Cl)CC2)c1 | 126 | 1.6 | 23 | 156* | 0.8 | 182* | 126 | 105
O=C(Nc1ccc2oc(-c3ccncc3)nc2c1)c1ccccc1 | 1 | 1 | 1 | 107 | 1 | / | / | /
Oc1ccccc1N=Cc1sc2ccccc2c1Cl | 7 | 2.6 | 7 | 90 | 0.9 | / | / | /
COc1cccc(-c2nc(-c3ccc(NC(=O)c4cccnc4)cc3)no2)c1 | 2 | 1 | -3 | 102 | 1 | / | / | /
CCc1ccc(NC(=O)C(=S)NC2CCCCC2)cc1 | 116 | 2.9 | 10 | 160* | 0.9 | 200* | 144* | 113*
N#CC(=C1CCCC1)c1nc(-c2ccccc2)cs1 | 99 | 8.1* | 54* | 166* | 0.5 | 215* | 154* | 122*
O=C(CCC(=O)N1CCCC1)Nc1nnc(C2CCCCC2)s1 | 5 | 1 | -5 | 93 | 1 | / | / | /
O=C(c1ccc(F)cc1)c1cc2ccccc2o1 | 59 | 3.6* | 26 | 157* | 0.7 | 174* | 129 | 103
N#CCC(=O)Nc1nc(-c2ccc3c(c2)OCCO3)cs1 | 51 | 0.55 | 37 | 165* | 0.6 | 169* | 125 | 113*
COc1ccc(/C=C2\OC(=O)c3c(OC)cccc32)cc1OC | 101 | 3 | 50* | 169* | 0.5 | 209* | 139* | 112*
Nc1nn(-c2ccccc2)c(N)c1N=Nc1ccccc1 | 3 | 8.1* | 51* | 202* | 0.5 | 228* | 126 | 115*
Cc1sc(NC(=O)c2ccccc2)c(C#N)c1-c1ccccc1 | 138* | 4.9* | 31 | 166* | 0.7 | 200* | 141* | 108
CCOC(=O)c1cnc(SCCc2ccccc2)nc1N | 190* | 6.9* | 15 | 165* | 0.9 | 189* | 131 | 119*
Cc1cc(C)n(/N=C/c2ccccc2O)c(=O)c1 | 25 | 1.3 | -2 | 94 | 1 | / | / | /
SMILES | APP 5'UTR act | NF-kB neuron act | FLuc inhib CS | STAT1 act | FLuc stim CS | STAT1 act conf | NFkB act STAT1ct | STAT3 act 2
Cn1nc(C(=O)N2CCCC2)c2ccccc2c1=O | 6 | 1.2 | -4 | 104 | 1 | / | / | /
Cc1noc(NS(=O)(=O)c2ccc(N/C=C\C(=O)c3ccc(F)cc3)cc2)c1C | 12 | 1.2 | 5 | 112 | 0.9 | / | / | /
CC(C)(C)c1ccc(C(=O)Nc2ccc([N+](=O)[O-])cn2)cc1 | 131 | 2.2 | 9 | 151* | 0.9 | 213* | 135* | 99
CN1C(=O)S/C(=C/c2cccnc2)C1=O | 11 | 1.2 | -6 | 95 | 1.1 | / | / | /
CCCCOc1ncnc2c1[nH]c1ccc(OCC)cc12 | 0 | 1.5 | 2 | 100 | 1 | / | / | /
COc1c(C)cccc1C(=O)Nc1ccc(N2CCOCC2)c(Cl)c1 | 154* | 6.1* | 25 | 152* | 0.8 | 199* | 131 | 105
O=C(O)c1ccc(N/N=C/C=C/c2ccccc2[N+](=O)[O-])cc1 | 113 | 0.87 | 1 | 163* | 1 | 177* | 139* | 129*
O=C1CC2CS(=O)(=O)CC2N1c1ccc(Cl)cc1Cl (stereo unspecified) | 3 | 1 | -12 | 96 | 1.1 | / | / | /
Cc1ccc2oc(-c3ccc(C)c(NC(=S)NC(=O)c4cccs4)c3)nc2c1 | 222* | 3.4* | 12 | 154* | 0.9 | 145* | 119 | 132*
COc1ccc(OC)c(C(=O)c2coc3ccc(OC(C)=O)cc23)c1 | 14 | 1.4 | -6 | 101 | 1.1 | / | / | /
Cc1ccc(S(=O)(=O)N2CCCCC2)cc1C(=O)N1CCN(c2ccccn2)CC1 | 8 | 1.1 | -4 | 97 | 1 | / | / | /
COC(=O)N1CCN(S(=O)(=O)c2ccc(F)cc2)CC1 | -13 | 1.2 | -10 | 104 | 1.1 | / | / | /
Cc1cc(NC(=O)c2noc3c2CCCCC3)no1 | 31 | 1.3 | 21 | 122 | 0.8 | / | / | /
COC(=O)/C=c1/sc2nc3ccccc3n2c1=O | 13 | 1.1 | -2 | 97 | 1 | / | / | /
O=C(CC1CCCCC1)Nc1nc2ccccc2s1 | 133 | 3 | 7 | 155* | 0.9 | 184* | 134* | 120*
Cc1ccc(NC(=O)c2scc3c2CCCC3)cc1 | 195* | 9.5* | 75* | 155* | 0.2 | 252* | 126 | 102
CCCC(=O)C1=C(O)C(C(=O)OC)C(C)(C)CC1=Nc1ccc(C)cc1 (stereo unspecified) | 1 | 0.86 | -1 | 84 | 1 | / | / | /
Cc1cc(C(=O)Nc2sc3c(c2C#N)CCCCC3)cs1 | 159* | 4.2* | 49 | 176* | 0.5 | 255* | 146* | 111*
